This note sets out measurements from ChEMBL document CHEMBL4004861, “Novel 2,3-disubstituted quinazoline-4(3H)-one molecules derived from amino acid linked sulphonamide as a potent malarial antifolates for DHFR inhibition” (Eur J Med Chem, 2017).

Data set [1] concerns Plasmodium falciparum. Kind of data set: Antimalarial activity against Plasmodium falciparum. The data set is classed as functional. The method in brief:
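Drug stocks diluted in complete medium (RPMI 1640 plus 10% human serum) over seven dilutions, 0.0001 up to 100 mg/mL as printed. Reference antimalarials run as positive controls in every experiment. Percent inhibition at each concentration was calculated against untreated control to give IC50.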

For data set [2], the target named is T1, Dihydrofolate reductase (Bos taurus, UniProt P00376).
T1 sequence (P00376 whole entry): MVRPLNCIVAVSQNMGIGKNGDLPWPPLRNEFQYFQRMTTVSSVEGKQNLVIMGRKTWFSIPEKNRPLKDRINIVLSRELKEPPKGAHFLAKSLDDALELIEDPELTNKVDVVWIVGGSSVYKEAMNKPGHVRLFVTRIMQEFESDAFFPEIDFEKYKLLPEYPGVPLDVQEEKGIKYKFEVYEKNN
Kind of data set: Inhibition of bovine liver DHFR using FH2 as substrate preincubated for 2 mins followed by substrate addition in presence of NADPH.

A short description of data set [3]: Selectivity index, ratio of CC50 for RBC (unknown origin) to EC50 for Plasmodium falciparum infected in RBC. The method in brief:
(§1)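 MTT reduction, run in parallel on infected and on normal uninfected RBC cultures and read at 565 and 690 nm. Compounds were in RPMI 1640 with 10% human serum, seven dilutions. Drug-free, parasite-free RBC cultures were set as maximum activity, with untreated, uninfected and cell-free controls. EC50 (parasite) and CC50 (RBC) were derived, and SI = CC50/EC50.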

The subject of data set [4] is Vero. In words: Cytotoxicity against African green monkey Vero cells assessed as reduction in cell viability up to 15 ug/ml after 72 hrs by MTT assay. The conditions noted are these: chlorocebus sabaeus. The data set is classed as cell-based. In outline:
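Vero cells were exposed to compounds for 72 h at 37 °C, with MTT conversion to formazan read at 540 nm. Viability was calculated relative to cells treated with 0.1% DMSO medium. Triplicate treatments; IC50 derived. Cells were tested up to 15 µg/mL.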

The subject of data set [5] is Plasmodium falciparum. In words: Antimalarial activity against Plasmodium falciparum assessed as reduction in parasitic LDH activity by Malstat reagent based spectrophotometric method. The data set is classed as functional. In outline: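 Parasite lactate dehydrogenase (Malstat) read spectrophotometrically at 650 nm. Compounds were in RPMI 1640 with 10% human serum, seven dilutions.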

A short description of data set [6]: Selectivity index, ratio of IC50 for African green monkey Vero cells to IC50 for bovine liver DHFR. The method in brief: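 Bovine liver DHFR (0.02 units) in 50 mM Tris-HCl pH 7.4 with 50 µM NADPH, compounds in DMSO at final 10⁻¹¹–10⁻⁵ M, total volume 2.0 ml. Mixture held 2 min at room temperature, then started with 25 µM FH2, and ΔA/min at 340 nm recorded. […] SI = Vero IC50 / DHFR IC50, triplicate averages.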

Data set [7] concerns Plasmodium falciparum. In words: Antimalarial activity against Plasmodium falciparum infected in RBC after 5 days by MTT assay. The format is functional. In outline: as §1
For orientation: Tetrazolium dyes change colour on reduction, which living cells bring about.

≈ marks a conversion by molar mass, not a printed value.

Take `CC(C)CC(NS(=O)(=O)c1ccc(N)cc1)c1nc2ccccc2c(=O)n1-c1ccccc1[N+](=O)[O-]` (stereo not drawn): the IC50 in data set [1] is 0.92 µg/mL (≈ 1.81 µM).

Consider `COc1ccc(-n2c(C(CC(C)C)NS(=O)(=O)c3ccc(N)cc3)nc3ccccc3c2=O)cc1` (stereo not drawn), for which the IC50 in data set [1] was 0.068 µg/mL (≈ 0.138 µM); in data set [2], 97.4 nM; in data set [5], 8317 ppm. Moreover, the Ratio CC50/EC50 in data set [3] is 19500. For the same molecule, the Activity result in data set [4] is listed as “Non-Toxic”. Moreover, in data set [6], the “Ratio IC50” value was 312.5. Also, the EC50 in data set [7] came out at 1009 ppm.

Molecule `COc1cc(Cc2cnc(N)nc2N)cc(OC)c1OC` [TRIMETHOPRIM] displayed an IC50 in data set [1] of 0.38 µg/mL (≈ 1.31 µM).

Molecule `CC(C)CC(NS(=O)(=O)c1ccc(N)cc1)c1nc2ccccc2c(=O)n1-c1ccccc1F` (stereo not drawn) registered an IC50 in data set [1] of 1.01 µg/mL (≈ 2.11 µM).

`CC(C)CC(NS(=O)(=O)c1ccc(N)cc1)c1nc2ccccc2c(=O)n1-c1cccc(Br)c1` (stereo not drawn) yielded an IC50 in data set [1] of 0.78 µg/mL (≈ 1.44 µM).

`COc1cccc(-n2c(C(CC(C)C)NS(=O)(=O)c3ccc(N)cc3)nc3ccccc3c2=O)c1` (stereo not drawn) returned an IC50 in data set [1] of 0.78 µg/mL (≈ 1.58 µM).

Turning to `CC(C)CC(NS(=O)(=O)c1ccc(N)cc1)c1nc2ccccc2c(=O)n1-c1ccc(F)cc1` (stereo not drawn), in data set [1], the IC50 was determined as 1.12 µg/mL (≈ 2.33 µM).

In the case of `CC(C)CC(NS(=O)(=O)c1ccc(N)cc1)c1nc2ccccc2c(=O)n1-c1cccc(Cl)c1` (stereo not drawn), the IC50 in data set [1] is 0.068 µg/mL (≈ 0.137 µM); in data set [2], 72.4 nM; in data set [5] it was 524.8 ppm. The Ratio CC50/EC50 in data set [3] is 50.6. Further, the Activity entry in data set [4] is “Non-Toxic”. Besides, the “Ratio IC50” value in data set [6] amounted to 416.66. Also, the EC50 in data set [7] is listed as 368.97 ppm.

In data set [1], `COc1ccccc1-n1c(C(CC(C)C)NS(=O)(=O)c2ccc(N)cc2)nc2ccccc2c1=O` (stereo not drawn) registered an IC50 of 0.72 µg/mL (≈ 1.46 µM).

In data set [1], `CC(C)CC(NS(=O)(=O)c1ccc(N)cc1)c1nc2ccccc2c(=O)n1-c1ccccc1Cl` (stereo not drawn) showed an IC50 of 0.136 µg/mL (≈ 0.274 µM).

Take `CC(C)CC(NS(=O)(=O)c1ccc(N)cc1)c1nc2ccccc2c(=O)n1-c1ccc(Br)cc1` (stereo not drawn): the IC50 in data set [1] is 0.068 µg/mL (≈ 0.126 µM); in data set [2] it was 161 nM; in data set [5], 37240 ppm. The Ratio CC50/EC50 in data set [3] was 15.3. Further, in data set [4], the Activity result was “Non-Toxic”. The “Ratio IC50” value in data set [6] is reported as 172.14. In addition, in data set [7], the EC50 is recorded as 1909 ppm.

On to `CC(C)CC(NS(=O)(=O)c1ccc(N)cc1)c1nc2ccccc2c(=O)n1-c1ccc([N+](=O)[O-])cc1` (stereo not drawn), for which the IC50 in data set [1] worked out at 0.84 µg/mL (≈ 1.65 µM).

The molecule `Cc1cccc(-n2c(C(CC(C)C)NS(=O)(=O)c3ccc(N)cc3)nc3ccccc3c2=O)c1` (stereo not drawn) had an IC50 in data set [1] of 1.28 µg/mL (≈ 2.69 µM).

Regarding `CC(C)CC(NS(=O)(=O)c1ccc(N)cc1)c1nc2ccccc2c(=O)n1-c1ccccc1Br` (stereo not drawn), the IC50 in data set [1] is 0.068 µg/mL (≈ 0.126 µM); in data set [2] it was 168 nM; in data set [5] it was 3380 ppm. The Ratio CC50/EC50 in data set [3] turned out to be 20.6. Also, in data set [4], the Activity result is reported as “Non-Toxic”. For the same molecule, the “Ratio IC50” value in data set [6] is listed as 164.83. The molecule further registered an EC50 in data set [7] of 2831 ppm.

In data set [1], `Cc1ccc(-n2c(C(CC(C)C)NS(=O)(=O)c3ccc(N)cc3)nc3ccccc3c2=O)cc1` (stereo not drawn) came in with an IC50 of 0.67 µg/mL (≈ 1.41 µM).

Consider `CC(C)CC(NS(=O)(=O)c1ccc(N)cc1)c1nc2ccccc2c(=O)n1-c1cccc([N+](=O)[O-])c1` (stereo not drawn), for which the IC50 in data set [1] stood at 0.78 µg/mL (≈ 1.54 µM).

In turn, `CC(C)CC(NS(=O)(=O)c1ccc(N)cc1)c1nc2ccccc2c(=O)n1-c1ccccc1` (stereo not drawn) came in with an IC50 in data set [1] of 0.68 µg/mL (≈ 1.47 µM).

Regarding `Cc1ccccc1-n1c(C(CC(C)C)NS(=O)(=O)c2ccc(N)cc2)nc2ccccc2c1=O` (stereo not drawn), in data set [1], the IC50 was determined as 0.72 µg/mL (≈ 1.51 µM).

For `CCN(CC)CCCC(C)Nc1ccnc2cc(Cl)ccc12` (stereo not drawn) [CHLOROQUINE], in data set [2], the IC50 was 31.3 nM. In data set [7], this molecule displayed an EC50 of 28.97 ppm.

Molecule `CCc1nc(N)nc(N)c1-c1ccc(Cl)cc1` [PYRIMETHAMINE] displayed an IC50 in data set [1] of 0.25 µg/mL (≈ 1.01 µM).

For the molecule `CC(C)CC(NS(=O)(=O)c1ccc(N)cc1)c1nc2ccccc2c(=O)n1-c1ccc(Cl)cc1` (stereo not drawn), the IC50 in data set [1] is 0.068 µg/mL (≈ 0.137 µM); in data set [2], 56.3 nM; in data set [5], 96.38 ppm. In addition, in data set [3], the Ratio CC50/EC50 stood at 87.7. The Activity entry in data set [4] is given as “Non-Toxic”. The “Ratio IC50” value in data set [6] was 535.71. In addition, the EC50 in data set [7] was 115.61 ppm.

On to `CC(C)CC(NS(=O)(=O)c1ccc(N)cc1)c1nc2ccccc2c(=O)n1Nc1ccccc1` (stereo not drawn), for which the IC50 in data set [1] came to 1.05 µg/mL (≈ 2.2 µM).
